This is an account of results in ChEMBL document CHEMBL5214966, “Discovery of BT8009: A Nectin-4 Targeting Bicycle Toxin Conjugate for the Treatment of Cancer” (J Med Chem, 2022).

Broadly, the Ki is the equilibrium dissociation constant of an inhibitor or competing ligand from its target. The term half-life denotes the time in which the quantity being followed falls by half. As usually defined, the clearance is the rate of elimination divided by the concentration. Low readings indicate a low capacity for elimination, high ones a high capacity for elimination.

One series concerns the target T1, Nectin-4 (Homo sapiens, UniProt Q96NY8).
T1 sequence (Q96NY8 whole entry): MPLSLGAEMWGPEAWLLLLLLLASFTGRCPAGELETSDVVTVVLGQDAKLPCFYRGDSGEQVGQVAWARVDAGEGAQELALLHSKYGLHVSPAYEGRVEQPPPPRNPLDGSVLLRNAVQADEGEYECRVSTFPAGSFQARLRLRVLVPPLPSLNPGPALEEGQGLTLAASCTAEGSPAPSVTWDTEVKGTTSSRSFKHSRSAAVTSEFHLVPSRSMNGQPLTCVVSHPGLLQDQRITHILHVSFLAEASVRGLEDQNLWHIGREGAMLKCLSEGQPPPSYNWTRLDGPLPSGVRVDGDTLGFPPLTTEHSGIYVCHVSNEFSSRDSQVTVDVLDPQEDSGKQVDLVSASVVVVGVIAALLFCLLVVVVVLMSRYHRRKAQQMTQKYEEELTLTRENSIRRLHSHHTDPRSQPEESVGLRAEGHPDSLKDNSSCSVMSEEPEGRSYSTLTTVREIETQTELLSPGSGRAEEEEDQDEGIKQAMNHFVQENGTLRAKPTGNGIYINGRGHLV
Briefly: Displacement of tracer from C-terminal FLAG-tagged human Nectin-4 (32 to 349 residues) expressed in baculovirus infected sf9 cells assessed as inhibition constant measured at 5 to 10 mins interval for 60 mins by fluorescence polarization assay. Background: Polarisation of emitted light reports the rotation of a fluorescent probe.

Series [1] is described as follows: Thermodynamic solubility of the compound in phosphate buffer at pH 7.4. It counts as physicochemical. The note with it: read-out: Therm_solubility. In outline: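 Thermodynamic solubility measured in phosphate buffer at pH 7.4, expressed in mg/mL.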
A short description of series [2]: Stability in human plasma assessed as half life measured upto 24 hrs by LC-MS/MS analysis. It counts as ADME, cell-free.
A short description of series [3]: Stability in mouse plasma assessed as half life measured upto 24 hrs by LC-MS/MS analysis. The class given is ADME, cell-free.
Series [4] in a line: Toxicity in Balb/c mouse assessed as drug tolerability at 3 to 5 mg/kg, iv administered as bolus injection measured upto 42 days. It counts as organism-based. The note with it: in vivo, 1008 h, dose 3-5 mg/kg, time < 42 day. In short, it runs like this: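 Doses were 3 mg/kg once or twice weekly and 5 mg/kg once weekly over 18 days, with one group monitored to day 42.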
Series [5] is described as follows: Plasma protein binding in mouse by LC/MS/MS analysis. It counts as ADME, cell-free. The note with it: read-out: PPB (converted).
The subject of series [6] is MDA-MB-468. The series can be described thus: Antitumor activity against human MDA-MB-468 cells xenografted in Balb/c mouse model assessed as tumor regression at 3 mg/kg, iv administered as bolus injection once weekly for 18 days. The class given is functional, organism-based. The note with it: time 18.0 day. In short, it runs like this:
(§1)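 Dosing regimens were 3 mg/kg once weekly, 3 mg/kg twice weekly, or 5 mg/kg once weekly. Dosing ran 18 days. After dosing stopped, the 5 mg/kg once-weekly group was followed to day 42. Read-out was tumour growth/regression.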
In general terms: Xenograft models place foreign cells or tissue in a host animal.

Series [7] can be described thus: Half life in mouse at 3 mg/kg, iv administered as bolus injection. The note with it: in vivo. It counts as ADME, organism-based. In short, it runs like this:
(§2)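 Mouse pharmacokinetics after a single 3 mg/kg IV bolus. Terminal half-life, plasma clearance (mL/min/kg) and steady-state volume of distribution (L/kg) were derived from plasma levels.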

Series [8] relates to MDA-MB-468. Briefly: Antitumor activity against human MDA-MB-468 cells xenografted in Balb/c mouse model assessed as tumor regression 5 mg/kg, iv administered as bolus injection once weekly for 18 days and measured upto 42 days. It counts as functional, organism-based. The note with it: time <= 42.0 day. In short, it runs like this:
as §1

Series [9] is described as follows: Plasma protein binding in human LC/MS/MS analysis. It counts as ADME, cell-free. Particulars: read-out: PPB (converted).
Series [10] is described as follows: Clearance in mouse plasma at 3 mg/kg, iv administered as bolus injection. It counts as ADME, organism-based. In short, it runs like this: as §2
A short description of series [11]: Volume of distribution at steady state in mouse at 3 mg/kg, iv administered as bolus injection. The class given is ADME, organism-based. Particulars: in vivo, read-out: Vdss. In outline:
as §2

For series [12], the system named is MDA-MB-468. Briefly: Antitumor activity against human MDA-MB-468 cells xenografted in Balb/c mouse model assessed as tumor regression at 3 mg/kg, iv twice weekly or 5 mg/kg, iv once weekly administered as bolus injection for 18 days. The class given is functional, organism-based. The note with it: dose 3-5 mg/kg, time 18.0 day. In outline: as §1

Each structure is given as a SMILES string. Values after ≈ are worked out from the molar mass of the structure shown. Active and inactive are the calls of the source. The calls are words filed in the database; no cut-off is given here. *1 amine or outer side, *2 acyl side, *3 side chain or, on linkers, in order; H or OH if unused. Where a SMILES comes first, the peptide text is derived from it. Bridges are numbered along the chain shown (N, C = ends). [ ]: non-standard residue; d: D form. TATA = O=C(CC[*:1])N1CN(C(=O)CC[*:2])CN(C(=O)CC[*:3])C1 Bounds are passed on as bounds.

Turning to `CC[C@H](C)[C@@H]1NC(=O)[C@@H]2CCCN2C(=O)[C@H](Cc2c[nH]c3ccccc23)NC(=O)[C@H](CO)NC(=O)[C@H](Cc2c[nH]c3ccccc23)NC(=O)[C@H](CC(N)=O)NC(=O)[C@H](CCCCN)NC(=O)[C@H](CCSC)NC(=O)[C@@H]2CSCCC(=O)N3CN(CN(C3)C(=O)CCSC[C@@H](NC(C)=O)C(=O)N3CCC[C@H]3C(=O)N[C@@H](Cc3ccccc3)C(=O)NCC(=O)N2)C(=O)CCSC[C@@H](C(=O)N[C@H](C(=O)N[C@@H](CC(N)=O)C(=O)N[C@@H](CCCCN)C(N)=O)[C@@H](C)O)NC(=O)[C@H](Cc2c[nH]c3ccccc23)NC1=O` (Ac-[dC]PFGCMKNWSWPIWCTNK-NH2; linker 1-5-15 via TATA), on Nectin-4, the Ki was found to be 13.5 nM. Moreover, in series [1], the solubility thermodynamic was determined as 4400 µg/mL (≈ 1770 µM). For the same molecule, the half-life in series [2] was greater than 24 h; in [3] it was 2.2 h.

Regarding `CC[C@H](C)[C@@H]([C@H](CC(=O)N1CCCC1[C@@H](OC)[C@H](C)C(=O)N[C@@H](C)[C@H](O)c1ccccc1)OC)N(C)C(=O)[C@@H](NC(=O)[C@H](C(C)C)N(C)C(=O)OCc1ccc(NC(=O)[C@H](CCCNC(N)=O)NC(=O)[C@@H](NC(=O)CCCC(=O)NCCC(=O)N(C)CC(=O)N(C)CC(=O)N(C)CC(=O)N(C)CC(=O)N(C)CC(=O)N(C)CC(=O)N(C)CC(=O)N(C)CC(=O)N(C)CC(=O)N(C)CC(=O)N[C@@H](C)N[C@@H](CCCCNC(=N)N)C(=O)N[C@@H](CC(=O)O)C(=O)N[C@H]2CSCCC(=O)N3CN4CCC(=O)SC[C@H](NC(=O)[C@H](CC(C)C)NC(=O)[C@@H]5CCCN5C(=O)[C@H](CC(N)=O)NC(=O)[C@H](C(C)C)NC(=O)[C@H](CC(C)C)NC(=O)C5C[C@@H](O)CN5C2=O)C(=O)N[C@@H](CC(C)C)C(=O)N[C@@H](Cc2c[nH]cn2)C(=O)N2CCCC2C(=O)N[C@@H](CC(=O)O)C(=O)N[C@@H](Cc2c[nH]c5ccccc25)C(=O)N[C@@H](Cc2c[nH]c5ccccc25)C(=O)NC(CCCCNC(=N)N)C(=O)N[C@H](C(N)=O)CSCCC(=O)N(C4)C3)C(C)C)cc1)C(C)C` (stereo partly specified), in series [4], the Activity result is listed as “Non-Toxic”. Besides, the fraction unbound in [5] is 0.118; in series [9], 0.207. Further, the result with MDA-MB-468 [6], in the series with MDA-MB-468 [8] and in the series with MDA-MB-468 [12] was Active. Moreover, the half-life in [7] was 1 h; in series [2] it was greater than 57.8 h; in [3] it was 4.4 h. Besides, the solubility thermodynamic in [1] is 800 µg/mL (≈ 175 µM). For the same molecule, the clearance in [10] stood at 3.5 mL/min/kg. Besides, the Vd in series [11] was 0.25 L/kg.
